# Source: PubChem BioAssay (Johns Hopkins Ion Channel Center)
# In the library only some 3.1% were active in any assay of this set; here they are far more common.
# KCNQ1 inh: human KCNQ1 channel inhibition; CHO-K1 KCNQ1, FluxOR thallium flux fluorescence; hits give high values; AID 2642; hit rate 1.3% among 310,000; P51787; B-score at 10 µM;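 active = compounds whose thallium flux B-score, printed positive for inhibition, exceeds three library SD while starting fluorescence stays within three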;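 also: channel opened by potassium depolarization with thallium stimulus after 20 min compound exposure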
# Target sequence (P51787 whole entry, looked up): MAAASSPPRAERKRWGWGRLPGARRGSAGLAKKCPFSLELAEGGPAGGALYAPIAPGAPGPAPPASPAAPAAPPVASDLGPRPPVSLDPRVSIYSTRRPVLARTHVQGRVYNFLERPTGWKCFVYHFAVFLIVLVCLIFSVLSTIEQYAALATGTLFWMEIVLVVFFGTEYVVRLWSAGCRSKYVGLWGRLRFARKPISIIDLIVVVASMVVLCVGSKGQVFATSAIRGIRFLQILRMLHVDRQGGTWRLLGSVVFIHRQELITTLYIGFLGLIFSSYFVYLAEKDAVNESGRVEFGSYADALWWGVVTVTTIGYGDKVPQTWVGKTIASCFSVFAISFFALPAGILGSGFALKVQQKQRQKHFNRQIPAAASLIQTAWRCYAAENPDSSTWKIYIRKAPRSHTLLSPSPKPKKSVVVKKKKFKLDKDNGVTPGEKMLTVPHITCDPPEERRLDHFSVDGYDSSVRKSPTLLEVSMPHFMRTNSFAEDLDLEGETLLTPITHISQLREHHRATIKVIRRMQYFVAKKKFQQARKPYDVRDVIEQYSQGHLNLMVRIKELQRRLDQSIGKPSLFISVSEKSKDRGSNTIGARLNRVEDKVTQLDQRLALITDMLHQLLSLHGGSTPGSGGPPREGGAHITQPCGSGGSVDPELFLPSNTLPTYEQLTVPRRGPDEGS
# KCNK9 block: blocks the human KCNK9 two-pore domain potassium channel | HEK293 KCNK9, FluxOR thallium flux fluorescence; hits give low values | hit rate 1.2% among 310,000 | AID 488922 | B-score at 10 µM;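 active = ratio B-score over 3 SD below the library mean, with starting fluorescence within 5 SD of its mean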;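 also: negative B-score means less thallium flux so channel inhibition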
# KCNQ1 act: potentiators or activators of human KCNQ1 potassium channel; P51787; CHO-K1 KCNQ1, thallium flux FluxOR fluorescence; hits give high values; B-score at 10 µM; hit rate 0.35% among 310,000; AID 2648;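 active = fluorescence ratio B-score, a plate-corrected score, at least three library SD, with initial intensity B-score within 5 SD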
#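 Assay system: CHO-K1 cells stably expressing KCNQ1. Medium: assay buffer for compound exposure, DMSO matched across wells. Timing: 37 °C overnight plating, 90-min dark dye load, 20-min compound pretreatment. Signal: kinetic FluxOR fluorescence, 10 s baseline plus 110 s post-stimulus.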
# KCNK3 block: human KCNK3 channel inhibition, primary screen | CHO-KCNK3 thallium flux, FluxOR fluorescence; hits give low values | B-score at 10 µM | hit rate 0.84% among 340,000 | AID 602410;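 active = B-score under library mean minus 4 SD, starting fluorescence ratio at most library mean plus 5 SD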;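 also: more negative B-score means stronger inhibition of thallium flux through KCNK3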
# hERG protect: hERG (human) protection from proarrhythmic block. CHO-hERG, FluxOR thallium flux, dofetilide IC70 present. Q12809. hit rate 0.51% among 310,000. activation (rescue from dofetilide block), less the hit threshold, % at 10 µM. AID 1511;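 active = activation above the mean of controls blocked by dofetilide plus 5 SD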;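 also: thallium influx through hERG after potassium depolarization seen as dye fluorescence rise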
# KCNK3 inh conf: confirmation of human KCNK3 two-pore domain potassium channel inhibitors; ratio percent of control, % at 10 µM; hit rate 99% among 2,400; AID 651638; CHO-KCNK3 thallium flux, FluxOR fluorescence; 0% buffer, 100% carvedilol maximal block; shares compounds with KCNK3 block;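 active = ratio percent of control, averaged over triplicates, above buffer control mean plus 5 SD, cut at about 64% in these data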;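 also: ratio is the fluorescence rise from min to max over baseline after thallium stimulus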
# KCNK3 uninduced: activity in cells without induced KCNK3 expression; hit rate 40% among 2,400; thallium flux ratio (lower = more inhibition) at 10 µM; AID 651747; non-induced KCNK3 parental cells, FluxOR thallium flux; hits give low values; shares compounds with KCNK3 block;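 active = thallium flux ratio, averaged over three wells, more than 5 SD below the buffer control mean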;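 also: host cells are CHO cells without KCNK3 induction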
# A number is an active result; 0 = inactive; - = not tested or not shown.
SMILES,KCNQ1 inh,KCNK9 block,KCNQ1 act,KCNK3 block,hERG protect,KCNK3 inh conf,KCNK3 uninduced
CCN(C(=O)CSc1nc2nc(C)cc(C)n2n1)C1CCS(=O)(=O)C1 (stereo not drawn),0,0,0,0,0,-,-
CCN(C(=O)CSc1nc2ccccc2c(=O)n1-c1cccc(C)c1)C1CCS(=O)(=O)C1 (stereo not drawn),0,0,0,-11,0,100,0
COc1ccccc1OCCCn1c(C)c(C#N)c2ccccc21,0,0,0,-10,0,119,0.16
Cc1sc2ncnc(N3CCN(S(=O)(=O)c4ccc(F)cc4)CC3)c2c1C,0,0,0,-11,0,124,0.16
CC(C)CCNCC(O)CON=C1c2ccccc2-c2ccccc21 (stereo not drawn),0,0,0,-8.8,0,104,0
Cc1cccc(OCc2cc(-c3ccccc3)no2)c1C,0,0,0,0,0,-,-
O=[N+]([O-])c1cc(C(F)(F)F)ccc1NCC1CCCO1 (stereo not drawn),0,0,0,-9.7,0,70,0
O=C(OCCOc1ccc(Br)cc1)c1ccc(Cl)nc1,0,0,0,-11,0,69,0
CC(Oc1cccc(Cl)c1)C(=O)Nc1ccccc1N1CCCC1 (stereo not drawn),0,0,0,-8.8,0,124,0
Cc1noc(C)c1NC(=O)Nc1ccc2c(c1)C(=O)N([C@H](C)CO)C[C@H](C)[C@@H](CN(C)S(=O)(=O)c1c(C)noc1C)O2,-,-,-,0,-,-,-
CCc1cccc(OCC(=O)Nc2ccccc2N2CCCC2)c1,0,0,0,-9.1,0,120,0.16
Oc1cccc(Nc2nc(O)c(/C=C3\C=Nc4ccccc43)s2)c1,-,-,-,-15,-,148,0.083
CC1=CC2=NC(=O)/C(=C/c3coc4ccc(Cl)cc4c3=O)C(=N)N2O1,10,0,0,-9.2,0,134,0.087
COC(=O)c1c(NC(=O)c2ccc(C)c(S(=O)(=O)Nc3ccccc3C)c2)sc2c1CCCC2,0,0,0,0,0,-,-
COc1ccc(-c2cnc3c(c2)CCC3(C#N)C#N)cc1,0,0,0,0,0,-,-
S=c1[nH]nc(-c2ccc(Br)cc2)n1-c1ccc(Br)cc1,0,0,0,-11,0,75,0
CCCCn1c(N)c(N(CCC(C)C)C(=O)CSc2nc3ccccc3n2C)c(=O)[nH]c1=O,-,-,-,0,-,-,-
COc1ccc(Nc2nnc(SCc3cn4c(C)cccc4n3)s2)cc1,0,0,0,0,0,-,-
Cc1ccc(C(=O)N2CCCC(N(C)Cc3ccccc3)C2)s1 (stereo not drawn),0,0,0,0,0,-,-
NC(N)=N/N=C/c1ccc(OCc2ccc(Cl)cc2)cc1,7,0,0,-10,0,70,0
Cc1cccc(-n2c(SCC(=O)N3CC(=O)Nc4ccccc43)nc3ccccc3c2=O)c1,0,0,0,-10,0,100,0
CC(=O)N1CCCN(C(=O)c2ccc3nc(Cc4cccc(Cl)c4)oc3c2)CC1,0,0,0,0,0,-,-
O=C1N[C@@H](Cc2c[nH]c3ccccc23)C(=O)N[C@H]1Cc1ccccc1,-,-,-,0,-,-,-
COc1cc(=O)[nH]c(SCC(=O)Nc2nc3c(s2)CCCC3)n1,0,0,0,0,0,-,-
COc1cc(C(=O)Nc2ccc3c(c2)ncn3C(C)(C)C)cc(OC)c1OC,0,0,0,-9.3,0,75,0
SMILES,KCNQ1 inh,KCNK9 block,KCNQ1 act,KCNK3 block,hERG protect,KCNK3 inh conf,KCNK3 uninduced
COc1ccccc1C(=O)NCCC(=O)N(Cc1ccco1)Cc1cccs1,0,0,0,0,0,-,-
CN1CCN(S(=O)(=O)c2ccc3c(c2)NC(=O)CS3)CC1,0,0,0,0,0,-,-
CCN(CCCNC(=O)CNC(=O)c1nn(-c2ccc(OC)cc2)c(=O)c2ccccc12)c1cccc(C)c1,0,0,0,-12,0,117,0
CCC(C(=O)NCCCc1ccccc1)c1ccccc1 (stereo not drawn),0,0,0,0,0,-,-
NC(=O)CC(NC(=O)c1ccccc1)c1ccc(N2CCC(N3CCCC3)CC2)c([N+](=O)[O-])c1 (stereo not drawn),0,0,0,0,0,-,-
O=C(CSc1ccc(Cl)cc1)N1CCC(c2nc3ccccc3s2)CC1,0,0,0,-8.8,0,127,0.16
O=c1c2ccccc2nc(SCc2nnc(-c3ccccc3Br)o2)n1-c1ccccc1,0,-6.9,0,-12,0,117,0
CCC(CC)C(=O)Nc1cccc(C(=O)Nc2ccc3c(c2)OCO3)c1,0,-7.6,0,-12,0,92,0
Cc1ccc(C(=O)Nc2cccc(C(=O)NCc3ccccc3)c2)o1,0,0,0,0,0,-,-
CC(=O)N(C)N1c2ccccc2CCc2ccccc21,0,0,0,-8.8,0,109,0
CCc1cc(=O)oc2c(CNCc3c(F)cccc3Cl)c(O)ccc12,0,0,0,0,0,-,-
Cc1ccc(C2N(c3ccc(Cl)cc3)C(=O)N3CCCN23)cc1 (stereo not drawn),0,0,0,-9.6,0,90,0
CCOc1ccc(/C=C/C(O)=C2/C(=O)N(C)C3(C)CC2c2ccccc2O3)cc1OC (stereo not drawn),0,0,0,-9.9,0,88,0
Cc1ccc(S(=O)(=O)Nc2ccccc2N=Cc2c(F)c(F)c(F)c(F)c2F)cc1,-,-,-,-12,-,114,0.15
O=[N+]([O-])c1cccc(CSc2ncnc3ccccc23)c1,0,0,0,-9.6,0,84,0
CCOc1ccccc1OCCC(=O)OCC(=O)c1ccc[nH]1,0,0,0,0,0,-,-
CC(C)(C)OC(=O)n1cc(/C=N/NC(=O)c2ccco2)c2ccccc21,0,0,0,-9.2,0,108,0
Cc1noc(C)c1COc1ccccc1C(=O)NNC(=O)c1ccccc1,0,0,0,0,0,-,-
CCc1sc(N(C(=O)Cc2ccccc2)c2ccccc2)nc1-c1ccccc1,0,0,0,0,0,-,-
CCOC(=O)c1cc(C#N)c(SC)nc1-c1ccccc1,0,0,0,0,0,-,-
CC1(C)Cc2ccccc2-c2nc(NN)[nH]c(=O)c21,0,0,0,0,0,-,-
CCN(CC)S(=O)(=O)c1cc(-c2nnc(-c3ccc(Br)cc3)o2)ccc1Br,0,0,0,-9.4,0,110,0.16
CCON1C(=O)C2(CCCCC2)C(=O)C12C=CCCC2 (stereo not drawn),-,-,-,0,-,-,-
O=C(Nc1ccc2c(c1)Cc1ccccc1-2)c1ccc(Br)o1,0,0,0,-10,0,86,0
Cc1ccc(C(=O)N2CCN(C/C=C/c3ccccc3)CC2)cc1S(=O)(=O)N1CCOCC1,-,-,-,0,-,-,-
CC(C)[C@H]1COCCS(=O)(=O)N1Cc1ccccc1,0,0,0,0,0,-,-
CC(C)(C)N(Cc1ccccc1)C(=O)COC(=O)C1CC(=O)N(Cc2ccccc2)C1 (stereo not drawn),-,-,-,0,-,-,-
S=C1NCCc2ccc(Cl)cc2C1c1ccccc1Cl (stereo not drawn),0,-6.7,0,-11,0,123,0
COc1cc(OC)c(OC)cc1/C=C1\CC(C)C/C(=C\c2cc(OC)c(OC)cc2OC)C1=O (stereo not drawn),8,0,0,-14,0,154,0.066
